Experimental data reported in ChEMBL document CHEMBL1151913, “Preparation of novel (Z)-4-ylidenebenzo[b]furo[3,2-d][1,3]oxazines and their biological activity” (2009).
The source made the active and inactive calls. No cut-off for these calls is given here.

Legend:
Osteoblast = test: Anti-osteoclastic bone resorption activity in ddY mouse calvarial osteoblasts assessed as inhibition of PGE2-stimulated resorption pit formation relative to 17-beta-estradiol; type: functional, cell-based
How it was run: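 Osteoclasts generated by 7-day coculture of preconfluent calvarial osteoblasts (1–2 day old ddY mice) with fresh bone marrow cells (5 week-old male ddY mice) on collagen-coated dish in α-MEM (pH 7.0), 10% FCS, 10 nM calcitriol, 1.0 μM PGE2; collagenase-released cells plated on dentin slices with 10 nM E2 or compounds, 2 days; pits counted after toluidine blue staining.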

MCF7 = test: Growth inhibition of human MCF7 cells after 72 hrs by Alamar Blue assay; type: functional; conditions: MCF7, 72 h
How it was run: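 MCF-7 grown in E-MEM with 10% FCS and antibiotic-antimycotic; 1 × 10^4 cells/well seeded, 24 h at 37 °C, 5% CO2; medium replaced with drug-containing medium (final DMSO ≤0.25%) in triplicate wells, 72 h continuous exposure; alamarBlue added for further 3 h.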

MIA PaCa-2 = test: Growth inhibition of human MIAPaCa2 cells after 72 hrs by Alamar Blue assay; type: functional; conditions: MIA PaCa-2, 72 h
How it was run: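 MIA PaCa-2 grown in D-MEM with 10% FCS and antibiotic-antimycotic; 1 × 10^4 cells/well seeded, 24 h at 37 °C, 5% CO2; medium replaced with drug-containing medium (final DMSO ≤0.25%) in triplicate wells, 72 h continuous exposure; alamarBlue added for further 3 h.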

Compound | Activity (Osteoblast) | GI50 (MCF7) | GI50 (MIA PaCa-2)
COc1ccc(CCNC(=O)/C=C/C=C2\OC(/C=C/c3ccccc3)=Nc3c2oc2ccc(Br)cc32)cc1OC | inactive |  | 
C/C=C/C1=Nc2c(oc3ccc(Br)cc23)/C(=C/C=O)O1 | inactive |  | 
CCOC(=O)/C=C/C=C1\OC(/C=C/c2ccccc2)=Nc2c1oc1ccc(Br)cc21 | Active |  | 
O=C(/C=C/C=C1\OC(/C=C/c2ccccc2)=Nc2c1oc1ccc(Br)cc21)N1CCOCC1 | inactive |  | 
CCOP(=O)(OCC)/C(=C/C=C1\OC(/C=C/c2ccccc2)=Nc2c1oc1ccc(Br)cc21)c1ccc(Cl)cc1 | Active |  | 
COc1cccc2c3c(oc12)/C(=C/C=O)OC(/C=C/C=C(/Cl)c1ccc(F)cc1)=N3 |  | 7.14 µM | > 10 µM
O=C/C=C1\OC(/C=C/c2ccccc2)=Nc2c1oc1ccc(Br)cc21 | inactive |  | 
O=c1[nH]cc(F)c(=O)[nH]1 [FLUOROURACIL] |  | > 10 µM | > 10 µM
CCN(CC)C(=O)/C=C/C=C1\OC(/C=C/c2ccccc2)=Nc2c1oc1ccc(Br)cc21 | inactive |  | 
CCOC(=O)/C=C/C=C1\OC(/C=C(\Cl)c2ccc(Cl)cc2)=Nc2c1oc1ccc(Br)cc21 |  | > 10 µM | > 10 µM
COc1cccc2c3c(oc12)/C(=C/C=C/C(=O)N1CCOCC1)OC(/C=C/c1ccccc1)=N3 |  | > 10 µM | 5.34 µM
